≈ marks a conversion by molar mass, not a printed value. Calls of active or inactive are those of the source. The rule behind the calls is not given here. Starred links: 1 amine or outer side, 2 acyl side, 3 side chain; linkers in the order of their positions; H or OH if unused. Positions of bridges follow the written chain, without caps; N, C: chain ends. Non-standard residues stand in square brackets, D forms with d. Residues, ends and D or L forms follow the SMILES beside them. *: point of attachment. pTerphenylCO(4''-OnC5H11) = CCCCCOc1ccc(-c2ccc(-c3ccc(C(=O)*)cc3)cc2)cc1; Orn(4R-OH,5R-OH) = O=C([C@H](C[C@@H](O)[C@@H](O)N[*:3])N[*:1])[*:2]; hTyr(3S-OH,4S-OH) = N[C@H](C(=O)O)[C@H](O)[C@@H](O)c1ccc(O)cc1; Pro(3S-OH,4S-Me) = C[C@H]1CN[C@H](C(=O)O)[C@H]1O; Hyp = O=C(O)[C@@H]1C[C@@H](O)CN1
How the values were obtained:
[1] = test system: Nakaseomyces glabratus; test: Antifungal activity against Candida glabrata 5376 infected in neutropenic ICR/Swiss mouse candidiasis model assessed as dose required for 1-log10 reduction in […] per kidney administered intraperitoneally every 24 hrs up to 4 days measured per 24 hrs; type: functional
In short: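 Neutropenic mouse disseminated candidiasis, with i.p. therapy starting 2 h after i.v. infection. Five total doses of 0.078–20 mg/kg/24 h were given q24h for 4 days, three mice per dose. Kidney CFU were counted at the end and compared with untreated controls. The dose giving a 1 log10 CFU/kidney reduction was derived from the sigmoid Hill dose–effect model.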

[2] = test system: Mus musculus; test: Cmax in serum of neutropenic ICR/Swiss mouse candidiasis model at 20 mg/kg, ip up to 4 hrs by reverse-phase high-pressure liquid chromatography; type: ADME, organism-based; set-up: dose 20 mg/kg, route intraperitoneal; details: in vivo
In short: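 Infected neutropenic ICR/Swiss mice given single ip doses (5, 20 or 80 mg/kg; 0.2 ml); serum from three isoflurane-anaesthetised mice at 1, 4, 8, 12, 24 and 48 h, stored at −80°C, assayed by reverse-phase HPLC with fluorescence detection, loratadine internal standard, linear 10–50,000 ng/ml. Noncompartmental analysis; half-life by nonlinear least squares.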

[3] = test system: Serum; test: Fraction unbound in Candida albicans K-1 infected neutropenic ICR/Swiss mouse serum at 1.25 mg/kg, ip administered 2 hrs postinfection as single dose; type: ADME, organism-based; set-up: dose 1.25 mg/kg, route intraperitoneal; details: in vivo
[4] = test system: Nakaseomyces glabratus; test: Antifungal activity against Candida glabrata 33609 infected in neutropenic ICR/Swiss mouse candidiasis model assessed as fungal count per kidney administered 2 hrs postinfection measured up to 48 hrs; type: functional
In short: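 Female ICR/Swiss mice (23–27 g) made neutropenic with cyclophosphamide s.c. (150 mg/kg day −4, 100 mg/kg day −1, 100 mg/kg day +2). Infected by tail vein with 0.1 ml inoculum (~6.1 log10 CFU/ml). Kidneys of untreated mice were homogenised and plated on SDA for 24 h at 35°C. Growth over 48 h is given as log10 CFU/kidney.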

[5] = test system: Nakaseomyces glabratus; test: Antifungal activity against Candida glabrata 32930 assessed as partial growth inhibition after 24 hrs by CLSI end point method; type: functional; details: Nakaseomyces glabratus, 32930, 24 h
In short: (§1)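 CLSI M27-A2 broth dilution. Two end points read against the drug-free control well: partial inhibition (CLSI end point) and complete inhibition. Run in duplicate on four separate occasions; value is the mean. Drug stock in DMSO, diluted in 0.9% NaCl.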

[6] = test system: Nakaseomyces glabratus; test: Antifungal activity against Candida glabrata 5376 infected in neutropenic ICR/Swiss mouse candidiasis model assessed as dose required to maintain […] burden of 1.83 +/- 0.54 log10CFU per kidney administered intraperitoneally every 24 hrs up to 4 days measured per 24 hrs; type: functional
[7] = test system: Nakaseomyces glabratus; test: Antifungal activity against Candida glabrata 33609 infected in neutropenic ICR/Swiss mouse candidiasis model assessed as dose required to maintain […] of 1.83 +/- 0.54 log10CFU per kidney administered intraperitoneally every 24 hrs up to 4 days measured per 24 hrs; type: functional
[8] = test system: Candida albicans; test: Antifungal activity against Candida albicans 580 assessed as complete growth inhibition after 24 hrs by CLSI end point method; type: functional; details: Candida albicans, 580, 24 h; in short: as §1
[9] = test system: Serum; test: Fraction unbound in Candida glabrata 5376-infected neutropenic ICR/Swiss mouse serum at 20 mg/kg, ip administered 2 hrs postinfection as single dose measured after 32 hrs; type: ADME, organism-based; set-up: dose 20 mg/kg, route intraperitoneal; details: in vivo
[10] = test system: Nakaseomyces glabratus; test: Antifungal activity against Candida glabrata 570 assessed as partial growth inhibition after 24 hrs by CLSI end point method; type: functional; details: Nakaseomyces glabratus, 570, 24 h
In short: (§2)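 Two end points were read against the drug-free control well: partial growth inhibition (the CLSI end point) and complete inhibition. Run in duplicate on four separate occasions; the value is the mean. Drug stock was made in DMSO and diluted in 0.9% NaCl.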

[11] = test system: Candida albicans; test: Antifungal activity against Candida albicans 98-210 assessed as partial growth inhibition after 24 hrs by CLSI end point method; type: functional; details: 98-210, 24 h; in short: as §1
[12] = test system: Candida albicans; test: Antifungal activity against Candida albicans 580 infected in neutropenic ICR/Swiss mouse candidiasis model assessed as dose required for 1-log10 reduction in […] per kidney administered intraperitoneally every 24 hrs up to 4 days measured per 24 hrs; type: functional
In short: (§3)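 Neutropenic mice (cyclophosphamide sc on days −4, −1 and +2) were infected iv 2 h before therapy. Five total doses from 0.078 to 20 mg/kg/24 h were given ip q24h for 4 days, three mice per regimen. Kidney CFU were measured at the end of therapy. Static and 1-log-kill doses were derived from a Hill sigmoid dose-effect fit.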

[13] = test system: Nakaseomyces glabratus; test: Antifungal activity against Candida glabrata 5592 infected in neutropenic ICR/Swiss mouse candidiasis model assessed as dose required to maintain […] of 1.83 +/- 0.54 log10CFU per kidney administered intraperitoneally every 24 hrs up to 4 days measured per 24 hrs; type: functional
[14] = test system: Nakaseomyces glabratus; test: Antifungal activity against Candida glabrata 5376 assessed as complete growth inhibition after 24 hrs by CLSI end point method; type: functional; details: Nakaseomyces glabratus, 5376, 24 h; in short: as §2
[15] = test system: Candida albicans; test: Antifungal activity against Candida albicans K-1 infected in neutropenic ICR/Swiss mouse candidiasis model assessed as dose required for 1-log10 reduction in […] per kidney administered intraperitoneally once every 96 hrs measured per 96 hrs; type: functional
In short: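 Neutropenic mice were infected iv with C. albicans K-1 2 h before therapy. Total doses of 1.25, 5, 20, 80 and 320 mg/kg/96 h were split into 1, 2, 4 or 6 ip doses (q96h, q48h, q24h, q16h), three mice per regimen. Effect is the log10 CFU/kidney relative to untreated controls at 96 h. Static and 1-log doses were taken from a Hill model fit.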

[16] = test system: Candida albicans; test: Antifungal activity against Candida albicans K-1 infected in neutropenic ICR/Swiss mouse candidiasis model assessed as reduction of […] in kidney at 5 mg/kg, ip administered 2 hrs postinfection as single dose measured after 96 hrs post dosing by time-kill assay; type: functional, organism-based; set-up: dose 5 mg/kg
In short: (§4)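 Single ip dose (20, 5 or 1.25 mg/kg) given 2 h after iv infection of neutropenic mice with K-1. Three treated and three control mice were sampled at intervals over 96 h for kidney CFU. PAFE is the time for treated burden to rise 1 log10 after serum levels fall below MIC, minus the same time in controls. Free drug was taken as 1%.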

[17] = test system: Candida albicans; test: Antifungal activity against Candida albicans 98-17 infected in neutropenic ICR/Swiss mouse candidiasis model assessed as dose required for 1-log10 reduction in […] per kidney administered intraperitoneally every 24 hrs up to 4 days measured per 24 hrs; type: functional; in short: as §3
[18] = test system: Serum; test: Fraction unbound in Candida glabrata 5376-infected neutropenic ICR/Swiss mouse serum at 5 mg/kg, ip administered 2 hrs postinfection as single dose; type: ADME, organism-based; set-up: dose 5 mg/kg, route intraperitoneal; details: in vivo
[19] = test system: Candida albicans; test: Antifungal activity against Candida albicans K-1 infected in neutropenic ICR/Swiss mouse candidiasis model assessed as reduction of […] in kidney at 20 mg/kg, ip administered 2 hrs postinfection as single dose measured after 96 hrs post dosing by time-kill assay; type: functional, organism-based; set-up: dose 20 mg/kg; in short: as §4
[20] = test system: Candida albicans; test: Antifungal activity against Candida albicans K-1 infected in neutropenic ICR/Swiss mouse candidiasis model assessed as suppression of fungal regrowth at 1.25 mg/kg, ip administered 2 hrs postinfection as single dose by time-kill assay; type: functional, organism-based; set-up: dose 1.25 mg/kg
In short: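 Single ip dose of 1.25, 5 or 20 mg/kg given 2 h after iv infection of neutropenic mice. Groups of 3 treated and 3 control mice sampled at 1–24 h intervals over 96 h. Kidney homogenates plated on SDA, 24 h at 35°C. PAFE = time for treated burden to rise 1 log10 CFU/kidney after serum level fell below MIC, minus the same time in controls.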

For CCCCCOc1ccc(-c2ccc(-c3ccc(C(=O)N[C@H]4C[C@@H](O)[C@@H](O)NC(=O)[C@@H]5[C@@H](O)[C@@H](C)CN5C(=O)[C@H]([C@@H](C)O)NC(=O)[C@H]([C@H](O)[C@@H](O)c5ccc(O)cc5)NC(=O)[C@@H]5C[C@@H](O)CN5C(=O)[C@H]([C@@H](C)O)NC4=O)cc3)cc2)cc1 [ANIDULAFUNGIN] ({pTerphenylCO(4''-OnC5H11)}-[Orn(4R-OH,5R-OH)]T[Hyp][hTyr(3S-OH,4S-OH)]T[Pro(3S-OH,4S-Me)]; lactam 1-C), the Activity [1] was 7.5 mg/kg, the Cmax [2] was 24000 ng/mL and the Fu [3] was 1%. The log10cfu [4] was 2.37, the MIC [5] was 0.06 µg/mL (≈ 0.0526 µM) and the Activity [6] was 6.8 mg/kg. The Activity [7] was 2 mg/kg, the MIC [8] was 0.03 µg/mL (≈ 0.0263 µM) and the Fu [9] was 1%. The MIC [10] was 0.03 µg/mL (≈ 0.0263 µM), the MIC [11] was 0.015 µg/mL (≈ 0.0132 µM) and the Activity [12] was 2.31 mg/kg. It also gave an Activity [13] of 3.57 mg/kg, an MIC [14] of 0.06 µg/mL (≈ 0.0526 µM) and an Activity [15] of 4.97 mg/kg. For the same compound, the Activity [16] was “Active”, the Activity [17] was 1.95 mg/kg and the Fu [18] was 1%. For the same compound, the Activity [19] was “Active” and the Activity [20] was “Active”.
